Laboratory results published in ChEMBL document CHEMBL3526127, “Absorption, elimination, and metabolism of CS-1036, a novel α-amylase inhibitor in rats and monkeys, and the relationship between gastrointestinal distribution and suppression of glucose absorption” (Drug Metab Dispos, 2013).
Values belong to the molecule of their own block, whether it stands above or below them.

Columns and labels:
[1] = Cmax in cynomolgus monkey at 10 mg/kg, po administered as single dose by LC-MS/MS method; assay type: ADME, organism-based, Macaca fascicularis; design: dose 10 mg/kg, route oral; conditions: in vivo
How it was run: (§1)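 Fasted male F344 rats (146–185 g) and cynomolgus monkeys (3.48–4.29 kg), n = 4 each, received a single oral dose; monkeys had 2-week washouts. Plasma sampled up to 48 h, stored at […], assayed by LC-MS/MS with a deuterated internal standard. Cmax taken from observed data by noncompartmental analysis; mean ± S.D. (n = 3 or 4).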

[2] = AUC (0 to infinity) in F344 rat at 0.3 mg/kg, po administered as single dose by LC-MS/MS method; assay type: ADME, organism-based; design: time infinity, dose 0.3 mg/kg, route oral; conditions: plasma
How it was run: (§2)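 Fasted male F344 rats (146–185 g) or male cynomolgus monkeys (3.48–4.29 kg), n = 4 per dose, given single iv or oral dose of 0.3, 1.0, 3.0 or 10.0 mg/kg; monkeys dosed with 2-week washouts. Blood sampled to 48 h; plasma stored frozen. LC-MS/MS with deuterated internal standard. Noncompartmental analysis: AUClast by trapezoidal rule; AUC0–inf = AUClast + Ctz/terminal rate constant; mean ± S.D.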

[3] = Oral bioavailability in F344 rat at 10 mg/kg administered as single dose by LC-MS/MS method; assay type: ADME, organism-based; conditions: in vivo
How it was run: (§3)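 Male F344 rats (146–185 g) and male cynomolgus monkeys (3.48–4.29 kg), n = 4 each, fasted overnight, received single iv or oral doses of 0.3, 1.0, 3.0 or 10.0 mg/kg. Monkeys had 2-week washouts between doses. Plasma was sampled to 48 h and assayed by LC-MS/MS with deuterated internal standard. Noncompartmental analysis: tmax observed; t1/2 by regression on ≥3 terminal log points; Vss = dose·AUMC/(AUC0–inf)²; Foral = oral/iv AUC0–inf at the same dose.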

[4] = Half life in F344 rat at 3 mg/kg, iv administered as single dose by LC-MS/MS method; assay type: ADME, organism-based; design: dose 3 mg/kg, route intravenous; conditions: in vivo; how it was run: as §3
[5] = Half life in F344 rat at 10 mg/kg, iv administered as single dose by LC-MS/MS method; assay type: ADME, organism-based; design: dose 10 mg/kg, route intravenous; conditions: in vivo
How it was run: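 Fasted male F344 rats (146–185 g, n = 4 per dose) received single i.v. CS-1036. Plasma was sampled up to 48 h and analysed by LC-MS/MS. t1/2 came from noncompartmental regression of three or more log-transformed terminal-phase points. Mean ± S.D.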

[6] = Half life in cynomolgus monkey at 10 mg/kg, iv administered as single dose by LC-MS/MS method; assay type: ADME, organism-based, Macaca fascicularis; design: dose 10 mg/kg, route intravenous; conditions: in vivo; how it was run: as §3
[7] = Cmax in F344 rat at 1 mg/kg, po administered as single dose by LC-MS/MS method; assay type: ADME, organism-based; design: dose 1 mg/kg, route oral; conditions: in vivo; how it was run: as §1
[8] = AUC (0 to infinity) in F344 rat at 10 mg/kg, iv administered as single dose by LC-MS/MS method; assay type: ADME, organism-based; design: time infinity, dose 10 mg/kg, route intravenous; conditions: plasma; how it was run: as §2
[9] = Clearance in cynomolgus monkey at 3 mg/kg, iv administered as single dose by LC-MS/MS method; assay type: ADME, organism-based, Macaca fascicularis; design: dose 3 mg/kg, route intravenous; conditions: in vivo
How it was run: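 Fasted male F344 rats (146–185 g) and male cynomolgus monkeys (3.48–4.29 kg), n = 4 each, received a single iv dose; monkeys had 2-week washouts between doses. Blood was sampled up to 48 h and plasma stored at […]. Plasma parent was quantified by LC-MS/MS with a deuterated internal standard. CL = dose/AUC0–inf by noncompartmental analysis; mean ± S.D.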

[10] = Volume of distribution at steady state in F344 rat at 0.3 mg/kg, iv administered as single dose by LC-MS/MS method; assay type: ADME, organism-based; design: dose 0.3 mg/kg, route intravenous; conditions: in vivo, read-out: Vdss; how it was run: as §3
[11] = Volume of distribution at steady state in cynomolgus monkey at 0.3 mg/kg, iv administered as single dose by LC-MS/MS method; assay type: ADME, organism-based, Macaca fascicularis; design: dose 0.3 mg/kg, route intravenous; conditions: in vivo, read-out: Vdss; how it was run: as §3
[12] = Tmax in F344 rat at 0.3 mg/kg, po administered as single dose by LC-MS/MS method; assay type: ADME, organism-based; design: dose 0.3 mg/kg, route oral; conditions: in vivo; how it was run: as §3
[13] = AUC (0 to infinity) in F344 rat at 0.3 mg/kg, iv administered as single dose by LC-MS/MS method; assay type: ADME, organism-based; design: time infinity, dose 0.3 mg/kg, route intravenous; conditions: plasma; how it was run: as §2
[14] = AUC (0 to infinity) in F344 rat at 1 mg/kg, po administered as single dose by LC-MS/MS method; assay type: ADME, organism-based; design: dose 1 mg/kg, route oral, time infinity; conditions: plasma; how it was run: as §2
[15] = Half life in F344 rat at 0.3 mg/kg, po administered as single dose by LC-MS/MS method; assay type: ADME, organism-based; design: dose 0.3 mg/kg, route oral; conditions: in vivo
[16] = Drug excretion in F344 rat feces at 1 mg/kg, po administered as single dose after 0 to 48 hrs by scintillation counting method; assay type: ADME, organism-based; design: dose 1 mg/kg, route oral; conditions: in vivo
How it was run: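 Fasted F344 rats (152–156 g iv via tail vein; 154–159 g oral; n = 4) received [14C]-labelled drug at 1 mg/kg (41.9 µCi/kg). Animals were kept in metabolic cages; urine and feces were collected to 168 h, and expired CO2 was trapped in 2-aminoethanol/2-methoxyethanol (1:1) to 48 h. Samples were counted by liquid scintillation (feces homogenized). Results are % of dose, mean ± S.D.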

[17] = system: Ileum; assay: Drug distribution in F344 rat ileum at 1 mg/kg, po administered as single dose after 1 hr by scintillation counting method; assay type: ADME, organism-based; design: dose 1 mg/kg, route oral; conditions: in vivo
How it was run: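 [14C]-labelled drug (1 mg/kg, 42.4 µCi/kg) was given orally to fasted F344 rats (148–168 g, n = 3). Contents of stomach, duodenum+jejunum, ileum and cecum were washed out with water at 0.5–8 h, homogenized, solubilized and counted by liquid scintillation. Results are % of dose, mean ± S.D.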

[18] = Drug metabolism in F344 rat feces assessed as N-acetylated 1,4-dideoxy-1,4-imino-D-arabinitol formation by LC-MS/MS method; assay type: ADME, tissue-based
[19] = Drug metabolism in rat liver S9 fractions at 0.42 uCi/ml assessed as metabolite formation in presence of NADPH after 1 hr at 37 degC by LC-MS/MS method; assay type: ADME, subcellular, Liver S9 fraction; conditions: s9, 1 h
[20] = Drug metabolism in rat kidney […] S9 fractions at 0.42 uCi/ml assessed as metabolite formation in presence of NADPH after 1 hr at 37 degC by LC-MS/MS method; assay type: ADME, subcellular; conditions: s9, 1 h
[21] = Drug metabolism in monkey kidney S9 fractions at 0.42 uCi/ml assessed as metabolite formation in presence of NADPH after 1 hr at 37 degC by LC-MS/MS method; assay type: ADME, tissue-based, Macaca mulatta; conditions: rhesus monkey, s9, 1 h
[22] = Drug metabolism in human kidney S9 fractions at 0.42 uCi/ml assessed as metabolite formation in presence of NADPH after 1 hr at 37 degC by LC-MS/MS method; assay type: ADME, tissue-based; conditions: s9, 1 h
[23] = Drug metabolism in anaerobic culture broth of human feces assessed as 1,4-dideoxy-1,4-imino-D-arabinitol formation at 63.5 uCi/ml after 24 hrs at 35 degC by LC-MS/MS method; assay type: ADME, tissue-based
[24] = Drug excretion in cynomolgus monkey urine at 3 mg/kg, po administered as single dose after 48 hrs by scintillation counting method; conditions: in vivo

Cmax [1]: 152 ng/mL | AUC(0-inf) [2]: 45.6 ng·h/mL | bioavailability [3]: 2.03% | half-life [4]: 1420 min | half-life [5]: 1290 min | half-life [6]: 1800 min | Cmax [7]: 45.5 ng/mL | AUC(0-inf) [8]: 53200 ng·h/mL | clearance [9]: 2.75 mL/min/kg | Vd [10]: 0.218 L/kg | Vd [11]: 0.233 L/kg | Tmax [12]: 30 min | AUC(0-inf) [13]: 1870 ng·h/mL | AUC(0-inf) [14]: 115 ng·h/mL | half-life [15]: 161 min
SMILES: C[C@H]1O[C@@H](O[C@H]2[C@H](O)[C@@H](O)[C@@H](O[C@H]3[C@H](O)CN[C@@H]3CO)O[C@@H]2CO)[C@H](O)[C@@H](O)[C@@H]1O

Drug excretion [16]: 77.59% | Drug uptake [17]: 67.7% | Drug metabolism [18]: metabolite_detected | Drug metabolism [19]: metabolite_not_detected | Drug metabolism [20]: metabolite_not_detected | Drug metabolism [21]: metabolite_not_detected | Drug metabolism [22]: metabolite_not_detected | Drug metabolism [23]: metabolite_detected | Drug excretion [24]: 2.9%
SMILES: C[C@H]1O[C@@H](O[C@H]2[C@H](O)[C@@H](O)[C@@H](O[14C@H]3[14C@H](O)[14CH2]N[14C@@H]3[14CH2]O)O[C@@H]2CO)[C@H](O)[C@@H](O)[C@@H]1O
